Blank lines part the entries; values can stand above or below the compound they belong to. The source made the active and inactive calls. The calls are words filed in the database; no cut-off is given here.
Key:
HEK293 = test: (§1) Cytotoxicity against HEK293 cells expressing human AC1 at 30 uM preincubated for 30 mins followed by A23187 stimulation and measured after 1 hr by CellTiter-Glo luminescent cell viability assay relative to control; format: cell-based; settings: hek293, 1 h, 30 µM
Summary of the method: (§2)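 Cytotoxicity in HEK lines stably expressing AC1 or AC8: single 30 µM dose, 90 min incubation. Viability was read by luminescent ATP reporter as % of DMSO-treated (100%) and Triton-X-treated (0%) controls.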

Homo sapiens = species: Homo sapiens; test: Selectivity ratio of IC50 for human AC8 expressed in HEK293 cells to IC50 for human AC1 expressed in HEK293 cells; format: cell-based
Adenylate cyclase type 1 [1] = target: T1, Adenylate cyclase type 1 (Homo sapiens, UniProt Q08828); test: Inhibition of human AC1 expressed in HEK293 AC3/AC6 deficit cells assessed as decrease in forskolin-stimulated cAMP accumulation preincubated for 30 mins followed by forskolin stimulation and measured after 1 hr by fluorescence assay; format: cell-based
Summary of the method: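 HEK cells lacking AC3/AC6 were transiently transfected with AC1. Cells were incubated with test compounds in the presence of forskolin at 3, 10 or 30 µM, and cAMP accumulation was measured.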
Target sequence in this assay (Q08828 whole entry, looked up): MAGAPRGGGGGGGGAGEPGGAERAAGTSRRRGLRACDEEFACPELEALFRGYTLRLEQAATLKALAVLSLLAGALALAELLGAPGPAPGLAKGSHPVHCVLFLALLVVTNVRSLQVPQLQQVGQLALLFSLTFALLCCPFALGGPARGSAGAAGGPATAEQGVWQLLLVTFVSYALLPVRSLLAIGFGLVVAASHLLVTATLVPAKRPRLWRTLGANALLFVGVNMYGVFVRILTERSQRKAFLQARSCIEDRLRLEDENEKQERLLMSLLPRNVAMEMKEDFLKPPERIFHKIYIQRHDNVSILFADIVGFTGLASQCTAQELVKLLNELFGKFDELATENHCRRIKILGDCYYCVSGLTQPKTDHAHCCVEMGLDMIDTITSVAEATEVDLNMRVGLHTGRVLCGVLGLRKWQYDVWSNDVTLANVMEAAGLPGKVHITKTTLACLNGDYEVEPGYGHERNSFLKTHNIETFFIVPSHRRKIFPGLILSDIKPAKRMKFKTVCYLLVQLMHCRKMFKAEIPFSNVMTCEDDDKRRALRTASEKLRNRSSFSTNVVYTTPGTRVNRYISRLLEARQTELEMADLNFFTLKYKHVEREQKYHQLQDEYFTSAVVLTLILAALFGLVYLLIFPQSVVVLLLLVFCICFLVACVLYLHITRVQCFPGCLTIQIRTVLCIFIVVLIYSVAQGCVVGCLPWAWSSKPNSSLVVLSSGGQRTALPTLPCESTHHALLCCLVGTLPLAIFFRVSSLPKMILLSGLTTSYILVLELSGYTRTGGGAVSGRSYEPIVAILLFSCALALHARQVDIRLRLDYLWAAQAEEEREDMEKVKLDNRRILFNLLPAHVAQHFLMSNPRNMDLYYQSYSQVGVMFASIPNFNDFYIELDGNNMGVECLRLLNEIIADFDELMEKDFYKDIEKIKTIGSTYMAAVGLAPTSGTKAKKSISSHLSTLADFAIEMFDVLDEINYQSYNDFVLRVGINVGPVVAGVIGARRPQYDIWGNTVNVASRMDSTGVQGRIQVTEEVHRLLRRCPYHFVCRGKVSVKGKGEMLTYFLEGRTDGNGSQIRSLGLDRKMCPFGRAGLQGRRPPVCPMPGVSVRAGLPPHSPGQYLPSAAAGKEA

Adenylate cyclase type 1 [2] = target: T1, Adenylate cyclase type 1; test: Inhibition of human AC1 expressed in HEK293 cells assessed as decrease in A23187-stimulated cAMP accumulation preincubated for 30 mins followed by A23187 stimulation and measured after 1 hr by fluorescence assay; format: cell-based
Summary of the method: (§3)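 HEK cells stably expressing AC1 or AC8; Ca2+/calmodulin-stimulated cAMP accumulation measured. Dose-response curves began at 30 µM. […] Values are the mean and SEM of three independent experiments.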
Target sequence in this assay (Q08828 whole entry): as the sequence (Q08828 whole entry, looked up) above

Adenylate cyclase type 8 = Adenylate cyclase type 8 (Homo sapiens, UniProt P40145); test: Inhibition of human AC8 expressed in HEK293 cells assessed as decrease in A23187-stimulated cAMP accumulation at 30 uM preincubated for 30 mins followed by A23187 stimulation and measured after 1 hr by fluorescence assay relative to control; format: cell-based; summary of the method: as §3
Sequence of Adenylate cyclase type 8 (P40145 whole entry): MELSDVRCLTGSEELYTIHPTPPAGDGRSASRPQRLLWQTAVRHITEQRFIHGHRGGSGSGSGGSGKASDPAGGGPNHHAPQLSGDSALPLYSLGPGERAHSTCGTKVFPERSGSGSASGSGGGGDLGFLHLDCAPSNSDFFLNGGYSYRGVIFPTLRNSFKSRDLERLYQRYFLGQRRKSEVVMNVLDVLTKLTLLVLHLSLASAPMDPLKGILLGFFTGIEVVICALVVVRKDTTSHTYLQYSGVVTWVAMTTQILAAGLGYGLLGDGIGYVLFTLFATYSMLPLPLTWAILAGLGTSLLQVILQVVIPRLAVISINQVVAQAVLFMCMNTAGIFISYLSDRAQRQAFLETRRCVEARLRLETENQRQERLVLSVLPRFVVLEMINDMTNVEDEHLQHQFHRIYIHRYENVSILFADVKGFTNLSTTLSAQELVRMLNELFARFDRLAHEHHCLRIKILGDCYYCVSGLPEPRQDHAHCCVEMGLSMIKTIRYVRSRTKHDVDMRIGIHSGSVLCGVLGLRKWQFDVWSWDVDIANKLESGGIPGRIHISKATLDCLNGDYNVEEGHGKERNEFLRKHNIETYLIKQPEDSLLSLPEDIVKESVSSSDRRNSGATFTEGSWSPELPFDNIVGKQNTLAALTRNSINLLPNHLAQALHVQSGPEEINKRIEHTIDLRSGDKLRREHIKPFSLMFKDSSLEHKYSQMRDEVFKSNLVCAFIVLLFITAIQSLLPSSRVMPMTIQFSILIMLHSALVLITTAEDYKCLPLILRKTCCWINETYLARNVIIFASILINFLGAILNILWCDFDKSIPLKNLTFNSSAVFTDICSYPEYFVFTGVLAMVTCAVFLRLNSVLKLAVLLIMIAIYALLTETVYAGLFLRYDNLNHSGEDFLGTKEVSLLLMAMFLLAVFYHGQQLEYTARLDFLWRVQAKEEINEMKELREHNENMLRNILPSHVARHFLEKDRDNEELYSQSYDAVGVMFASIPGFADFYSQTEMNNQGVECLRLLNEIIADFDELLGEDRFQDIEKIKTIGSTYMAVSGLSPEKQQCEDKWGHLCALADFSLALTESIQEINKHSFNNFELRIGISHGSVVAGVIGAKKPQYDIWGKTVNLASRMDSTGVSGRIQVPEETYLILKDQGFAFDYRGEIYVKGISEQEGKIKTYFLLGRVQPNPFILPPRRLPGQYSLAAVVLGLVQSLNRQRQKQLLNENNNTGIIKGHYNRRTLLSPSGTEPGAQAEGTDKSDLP

Mus musculus [3] = test: Analgesic activity in C57BL/6 mouse model of CFA-induced inflammatory pain model assessed as reduction in mechanical sensitivity in ipsilateral paw at 5 mg/kg, ip measured after 1 day post dose by von Frey filament test based modified up-and-down technique; format: functional, organism-based
[4] = as §1; format: cell-based; settings: HEK293 cells expressing human AC1, read-out: Activity; summary of the method: as §2
Mus musculus [5] = test: Analgesic activity in C57BL/6 mouse model of CFA-induced inflammatory pain model assessed as reduction in mechanical sensitivity in ipsilateral paw at 5 mg/kg, ip measured after 30 mins post dose by von Frey filament test based modified up-and-down technique; format: functional, organism-based
Summary of the method: (§4)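 Male C57BL/6 mice (n=7) received CFA in the ipsilateral hind paw. On day 2, after baseline hypersensitivity was measured, they were given vehicle or 5 mg/kg i.p. Mechanical sensitivity of ipsilateral and contralateral paws was recorded 30 min after injection. Analysis used two-way repeated-measures ANOVA with Bonferroni test.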

Mus musculus [6] = test: Effect on mechanical sensitivity in contralateral pa in C57BL/6 mouse model of CFA-induced inflammatory pain model at 5 mg/kg, ip measured after 30 mins post dose by von Frey filament test based modified up-and-down technique; format: ADME, organism-based; settings: in vivo, 0.5 h; summary of the method: as §4
Adenylate cyclase type 1 [7] = target: T1, Adenylate cyclase type 1; test: Inhibition of human AC1 expressed in HEK293 cells assessed as decrease in A23187-stimulated cAMP accumulation at 30 uM preincubated for 30 mins followed by A23187 stimulation and measured after 1 hr by fluorescence assay relative to control; format: cell-based; summary of the method: as §3
Target sequence in this assay (Q08828 whole entry, looked up): as the sequence (Q08828 whole entry, looked up) above

[8] = target: Adenylate cyclase type 2 (Homo sapiens) (UniProt Q08462); test: Inhibition of human AC2 expressed in HEK293 cells assessed as PMA-stimulated cAMP accumulation at 30 uM preincubated for 30 mins followed by PMA stimulation and measured after 1 hr by fluorescence assay relative to control; format: cell-based; set-up: scale not given: the % may be the effect or the level left
Sequence of Adenylate cyclase type 2 (Homo sapiens) (Q08462 whole entry): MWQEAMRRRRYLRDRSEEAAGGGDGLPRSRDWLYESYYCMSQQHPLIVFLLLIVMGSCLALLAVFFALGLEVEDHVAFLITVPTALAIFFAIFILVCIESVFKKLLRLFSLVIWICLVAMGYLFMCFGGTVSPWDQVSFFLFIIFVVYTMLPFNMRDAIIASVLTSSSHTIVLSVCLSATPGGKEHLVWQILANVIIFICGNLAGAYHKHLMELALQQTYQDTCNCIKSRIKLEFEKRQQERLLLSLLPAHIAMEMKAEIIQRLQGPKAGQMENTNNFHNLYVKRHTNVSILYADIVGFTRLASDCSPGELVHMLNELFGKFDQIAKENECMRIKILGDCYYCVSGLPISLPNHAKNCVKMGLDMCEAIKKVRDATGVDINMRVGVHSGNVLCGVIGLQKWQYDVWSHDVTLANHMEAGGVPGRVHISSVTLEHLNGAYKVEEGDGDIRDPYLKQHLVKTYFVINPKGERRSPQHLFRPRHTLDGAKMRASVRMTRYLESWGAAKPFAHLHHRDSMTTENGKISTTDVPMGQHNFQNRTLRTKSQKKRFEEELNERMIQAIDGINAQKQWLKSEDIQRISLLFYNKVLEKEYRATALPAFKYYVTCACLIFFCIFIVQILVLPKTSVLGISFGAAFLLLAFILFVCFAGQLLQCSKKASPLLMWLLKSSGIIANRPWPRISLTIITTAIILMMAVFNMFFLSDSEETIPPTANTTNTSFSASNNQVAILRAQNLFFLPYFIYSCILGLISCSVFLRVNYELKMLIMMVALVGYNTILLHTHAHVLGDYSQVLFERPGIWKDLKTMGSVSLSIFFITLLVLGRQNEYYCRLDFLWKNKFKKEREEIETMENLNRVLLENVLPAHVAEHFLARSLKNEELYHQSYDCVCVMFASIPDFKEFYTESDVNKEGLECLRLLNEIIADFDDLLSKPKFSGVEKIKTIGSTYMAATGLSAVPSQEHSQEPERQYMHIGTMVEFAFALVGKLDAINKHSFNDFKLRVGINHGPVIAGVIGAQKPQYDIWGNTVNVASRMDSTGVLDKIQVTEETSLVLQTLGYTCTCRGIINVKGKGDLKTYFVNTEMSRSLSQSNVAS
Summary of the method: (§5)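 Group 2 AC2 (PKC-stimulated) or group 3 AC (forskolin-stimulated) cells were exposed to a single 30 µM dose (n = 3). cAMP activity was normalized to DMSO controls set as 100%.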

[9] = target: Adenylate cyclase type 5 (Homo sapiens) (UniProt O95622); test: Inhibition of human AC5 expressed in HEK293 cells assessed as forskolin-stimulated cAMP accumulation at 30 uM preincubated for 30 mins followed by forskolin stimulation and measured after 1 hr by fluorescence assay relative to control; format: cell-based; set-up: scale not given: the % may be the effect or the level left; summary of the method: as §5
Sequence of Adenylate cyclase type 5 (Homo sapiens) (O95622 whole entry, looked up): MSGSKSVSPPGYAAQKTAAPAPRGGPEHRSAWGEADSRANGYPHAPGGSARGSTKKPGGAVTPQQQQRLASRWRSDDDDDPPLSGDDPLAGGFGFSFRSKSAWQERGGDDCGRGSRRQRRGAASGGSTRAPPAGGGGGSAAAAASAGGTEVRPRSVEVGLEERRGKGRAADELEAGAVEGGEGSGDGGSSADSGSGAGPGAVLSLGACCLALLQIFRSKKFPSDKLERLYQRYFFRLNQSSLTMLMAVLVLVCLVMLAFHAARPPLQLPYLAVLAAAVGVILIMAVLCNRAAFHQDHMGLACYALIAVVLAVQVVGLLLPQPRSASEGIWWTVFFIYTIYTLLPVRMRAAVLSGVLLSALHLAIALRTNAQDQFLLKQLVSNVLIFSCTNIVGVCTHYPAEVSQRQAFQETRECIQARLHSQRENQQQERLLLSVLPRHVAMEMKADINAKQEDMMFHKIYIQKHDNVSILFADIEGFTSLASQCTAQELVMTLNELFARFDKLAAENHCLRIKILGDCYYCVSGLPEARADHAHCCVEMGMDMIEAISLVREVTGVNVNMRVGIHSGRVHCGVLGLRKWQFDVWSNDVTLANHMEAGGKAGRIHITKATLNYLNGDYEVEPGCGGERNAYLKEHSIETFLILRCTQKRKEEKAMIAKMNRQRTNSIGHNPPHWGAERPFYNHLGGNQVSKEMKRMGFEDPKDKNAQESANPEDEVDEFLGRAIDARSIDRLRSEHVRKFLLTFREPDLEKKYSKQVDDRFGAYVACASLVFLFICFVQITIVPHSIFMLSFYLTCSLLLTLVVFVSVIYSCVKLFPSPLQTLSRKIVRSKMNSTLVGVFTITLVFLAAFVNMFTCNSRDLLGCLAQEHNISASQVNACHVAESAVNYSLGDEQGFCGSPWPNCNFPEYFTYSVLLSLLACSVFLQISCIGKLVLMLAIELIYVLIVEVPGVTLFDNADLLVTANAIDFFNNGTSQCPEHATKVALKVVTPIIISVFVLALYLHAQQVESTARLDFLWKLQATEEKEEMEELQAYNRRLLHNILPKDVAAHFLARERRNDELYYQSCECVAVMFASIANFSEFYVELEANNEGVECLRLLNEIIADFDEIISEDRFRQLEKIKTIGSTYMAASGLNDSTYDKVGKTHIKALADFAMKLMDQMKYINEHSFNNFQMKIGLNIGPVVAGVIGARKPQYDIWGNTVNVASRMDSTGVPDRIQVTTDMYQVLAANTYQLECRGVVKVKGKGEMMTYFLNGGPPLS

Adenylate cyclase type 1 [10] = target: T1, Adenylate cyclase type 1; test: Inhibition of AC1 (unknown origin) expressed in HEK cells assessed as decrease in A23187-stimulated cAMP accumulation preincubated for 30 mins followed by A23187 stimulation and measured after 1 hr; format: cell-based; summary of the method: as §3
Target sequence in this assay (Q08828 whole entry): as the sequence (Q08828 whole entry, looked up) above

Compound: O=C(Nc1nnc(-c2ccc(F)cc2)o1)c1cccc(-c2ccccc2)c1
- Activity (HEK293): 71%
- Ratio IC50 (Homo sapiens): 3

Compound: Nc1ncnc2c1NCN2C1CCCO1 (stereo unspecified)
- inhibition (Adenylate cyclase type 1 [1]): Dose-dependent effect

Compound: Cc1cc(C(=O)Nc2nnc(-c3ccc(F)cc3)o2)cc(C(F)(F)F)c1
- Activity (Mus musculus [3]): inactive
- viability at 1 h, 30 µM [4]: 102%
- Activity (Mus musculus [5]): Active
- Ratio IC50 (Homo sapiens): 2.9
- Activity (Mus musculus [6]): Non-Toxic

The next lines start with results.

- IC50 (Adenylate cyclase type 1 [2]): 13 µM
- inhibition (Adenylate cyclase type 8): 23%
Compound: O=C(Nc1nnc(-c2ccccc2)o1)c1cccc(C(F)(F)F)c1
- Activity (HEK293): 78%
- Ratio IC50 (Homo sapiens): > 2.3

- inhibition (Adenylate cyclase type 1 [7]): 20%
- inhibition (Adenylate cyclase type 8): 28%
Compound: O=C(Nc1nnc(-c2ccco2)o1)c1ccccc1
- Activity (HEK293): 73%

- Activity [8]: 449%
- Activity [9]: 189%
- inhibition (Adenylate cyclase type 1 [1]): Dose-dependent effect
Compound: O=C(Nc1nnc(-c2ccc3c(c2)CCCC3)o1)c1cccc(C(F)(F)F)c1
- viability at 1 h, 30 µM [4]: 107 to 125%
- Ratio IC50 (Homo sapiens): 4.9 to 9

- IC50 (Adenylate cyclase type 1 [10]): 2.3 µM
Compound: O=c1cc(C(Cl)(Cl)Cl)oc2ccc(Cl)cc12
